The apparent Kd is a dissociation constant that holds for the conditions of the assay.

The values below come from the EternaBench riboswitch data.

For the data set, the system named is MS2 coat protein. The data set can be described thus: apparent Kd, MS2 coat protein; higher = weaker binding; RNA-MaP array; FMN 200 µM where present. In short, it runs like this:
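In 100 mM Tris-HCl pH 7.5, 80 mM KCl, 4 mM MgCl2, BSA, DTT, yeast tRNA and Tween-20, SNAP-549-labelled MS2 coat protein was titrated from 0.7 or 1.5 nM, doubling to 3 µM, over designs transcribed by stalled E. coli RNA polymerase on Illumina sequencing-chip clusters. This was done first without ligand, then with ligand held constant. After green signal was normalised to red-channel RNA signal and control-cluster median Fmax, the apparent Kd was taken as the median of filtered per-cluster binding-curve fits.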

[1] abbreviates: designed as: OFF switch for flavin mononucleotide, no ligand.
The mark [2] stands for this setting: ligand present: flavin mononucleotide, designed as: OFF switch for flavin mononucleotide.
[3] abbreviates: designed as: ON switch for flavin mononucleotide, no ligand.
Where [4] appears, read: ligand present: flavin mononucleotide, designed as: ON switch for flavin mononucleotide.

Turning to “AAGUAGGCAGGAUAUACAUGAGGAUCACCCAUGUGCCUAUACAAGGUAAUCUUGGGAGGUAGAAGGGCCUACAA”, the “apparent Kd” value worked out at 33.9 nM under setting [1] and 166 nM under setting [2].
Regarding “AUACGCUGAGGAUAUACCAAAACAACAACCUCGUGUAUAAUACAUGAGGAUCACCCAUGUAGAAGGCAGUAAAC”, the “apparent Kd” value worked out at 58.6 nM under setting [1] and 116 nM under setting [2].
Taken in the same sequence, the figures for “CGAUAACAUAGUUAUCCGUAACGUACAUGAGGAUCACCCAUGUAGGAUAUGUUACUAAACUAGUAACAGAAGGACAUGAGUAUU” were 54.9 nM and 315 nM.
“GUUAGACAUGAGGAUCACCCAUGUGAGGAUAUGAUGUGAAUAAAUAAUUAAUUAAGUAUCAGAAGGCACAUAUG”: the “apparent Kd” value is, setting by setting: under setting [1], 129 nM; under setting [2], 149 nM.
Taken in the same sequence, the figures for “AGCUAGUCAGGAUAUACGAACACCUCAAAAGAGGUGAAGGGACAUGAGGAUCACCCAUGUAGAAGGGACUAGCA” were 33.1 nM and 112 nM.
The matching figures for “GUCCGGCGUGUAGGAUAUGGAUCCGAUUAGGAUCCAGAAGGACAUGAGGAUCACCCAUGUACAUGUAAACAGUCAUCACCGGAG”: 9.11 nM and 58.9 nM.
Taken in the same sequence, the figures for “ACAUGAGGAUCACCCAUGUACAGGGUUUAGUUUCAUUGUUUGAAGGAUAUACUUAGUUAGUUGUUGUAGAAGGUCAUAUUUUAU” were 203 nM and 265 nM.
As for “UGUGGGUGAUCAGGAUAUCCGUAUACAUGAGGAUCACCCAUGUCCUUGCUCAGCCGGGUAAGUUUGGAGAAGGGAUCAUCAAAU”, the “apparent Kd” value is, setting by setting: under setting [3], 357 nM; under setting [4], 32.1 nM.
As for “CGCAACUCUGCACAGGUCAACAUGAGGAUCACCCAUGUAUUGAGAAGGAGGAAGAAGAGAGAUUCCUAGGAUAUCAGAGUUGCG”, the “apparent Kd” value under setting [1] was 6.45 nM and the “apparent Kd” value under setting [2] was determined as 6.74 nM.
The matching figures for “UGAUCGAAAGAUCAUAGAUUCUGGCAGGAUAUGCAGUAGUUUUAAUUUACAUGAGGAUCACCCAUGUAGAAGGGCUAGAGUCUA”: 6.33 nM and 7.4 nM.
The matching figures for “GCUAAGAGUGUGAGGAUAUGCUGGUCCUUGGAUCAGCAGAAGGCACAUGAGGAUCACCCAUGUGAAAACUUAGC”: 23.3 nM and 89.6 nM.
As to “GUAUGGGUAGAAGGACAUGAGGAUCACCCAUGUUGUGUGUCUAAGGAUAUUAGAGAAGAUUGACGUAAGAAGGUAGAUGUGUGG”, the “apparent Kd” value is, setting by setting: under setting [1], 94.2 nM; under setting [2], 80.8 nM.
Taken in the same sequence, the figures for “AAAAAACAUGAGGAUCACCCAUGUGAGGAUAUCGGAAAAAAAAAAAAAAAAAAAAAAACGAGAAGGCACAAAAA” were 60.8 nM and 71.7 nM.
The matching figures for “AGAUUCAUGGCCCGUUUGGGCUCACAUGAGGAUCACCCAUGUGAGGAUAUGACGUACCUGACUCGUCAGAAGGCGCAUGCGAAA”: 7.48 nM and 15.7 nM.
Taken in the same sequence, the figures for “GUGCAGGUAGGAUAUCCACCGGCAAACAUGAGGAUCACCCAUGUGACGCUCCCUUGUCUUGGAGAAGGGCCGGCAU” were 33.1 nM and 27.5 nM.
With “UUGGACGUCGUAGGAUAUGUAGGAUAUUCCUACAUGAGGAUCACCCAUGUUGACGUGGAAGAAGGACAGAAGGACGAUGUCCAU”, the “apparent Kd” value amounted to 55.3 nM under setting [3] and 4.63 nM under setting [4].
For “AAAAAAAAAAGGCAGGAUAUUCAAAAAAAAACAUGAGGAUCACCCAUGUAAAAAAAAAAAAAAUGGAAGAAGGGCCAAAAAAAAAA”, the “apparent Kd” value by setting is: under setting [3], 21.1 nM; under setting [4], 22.5 nM.
For “UGAUAGGACAGAGGAUAUACGGAUAGGAUCUACUAUCCUCCUUAAAUAACAUGAGGAUCACCCAUGUAGAAGGCUGUCCUAUCU”, the “apparent Kd” value reads like this: under setting [1], 17.2 nM; under setting [2], 39 nM.
The matching figures for “CUCAAGUUAGGAUAUUGACGCCCAAGACGGCGUCUUGGGCACAAGAAGGGACAUGAGGAUCACCCAUGUCAAUA”: 24.1 nM and 27.7 nM.
In the case of “AAUUAUUUACAGAAGGAGUAAGAUUAUGUAUUACUAGGAUAUGUAAACAUGAGGAUCACCCAUGUGUUUGUAGGUUUUUUAUGU”, the “apparent Kd” value reads like this: under setting [1], 13.4 nM; under setting [2], 7.79 nM.
Turning to “CAGGUAGCUAGAGGAUAUACACGUCUGGAUAAACCAGACGAAUAAACCACAUGAGGAUCACCCAUGUAGAAGGCUAGCUGCCUG”, the “apparent Kd” value is, setting by setting: under setting [1], 15.2 nM; under setting [2], 22.7 nM.
The matching figures for “UAUUUAUAGCAAGGAUAUGAUUAUUAUUAUUUAUCAGAAGGUGCACAUGAGGAUCACCCAUGUUUUACAAUUUGUAAUUUAAUU”: 38.6 nM and 25.1 nM.
For “GCCUCAUAGUAGAAGGGACUUAGGCAGUUAAGCAUCAUGUCCAAUUAACAUGAGGAUCACCCAUGUCAGGAUAUACUAAGAGGC”, the “apparent Kd” value worked out at 8.03 nM under setting [1] and 25.1 nM under setting [2].
The matching figures for “CUUCGUAUAGAGGAUAUAGGUUACUUCGGUAUCCUAGAAGGCUGUACAUGAGGAUCACCCAUGUACUUCAGAUC”: 11.2 nM and 16.9 nM.
